pIC50: −log10 of the molar value.
Target: T1, Signal transducer and activator of transcription 1-alpha/beta (Homo sapiens, UniProt P42224)
T1 sequence (P42224 whole entry): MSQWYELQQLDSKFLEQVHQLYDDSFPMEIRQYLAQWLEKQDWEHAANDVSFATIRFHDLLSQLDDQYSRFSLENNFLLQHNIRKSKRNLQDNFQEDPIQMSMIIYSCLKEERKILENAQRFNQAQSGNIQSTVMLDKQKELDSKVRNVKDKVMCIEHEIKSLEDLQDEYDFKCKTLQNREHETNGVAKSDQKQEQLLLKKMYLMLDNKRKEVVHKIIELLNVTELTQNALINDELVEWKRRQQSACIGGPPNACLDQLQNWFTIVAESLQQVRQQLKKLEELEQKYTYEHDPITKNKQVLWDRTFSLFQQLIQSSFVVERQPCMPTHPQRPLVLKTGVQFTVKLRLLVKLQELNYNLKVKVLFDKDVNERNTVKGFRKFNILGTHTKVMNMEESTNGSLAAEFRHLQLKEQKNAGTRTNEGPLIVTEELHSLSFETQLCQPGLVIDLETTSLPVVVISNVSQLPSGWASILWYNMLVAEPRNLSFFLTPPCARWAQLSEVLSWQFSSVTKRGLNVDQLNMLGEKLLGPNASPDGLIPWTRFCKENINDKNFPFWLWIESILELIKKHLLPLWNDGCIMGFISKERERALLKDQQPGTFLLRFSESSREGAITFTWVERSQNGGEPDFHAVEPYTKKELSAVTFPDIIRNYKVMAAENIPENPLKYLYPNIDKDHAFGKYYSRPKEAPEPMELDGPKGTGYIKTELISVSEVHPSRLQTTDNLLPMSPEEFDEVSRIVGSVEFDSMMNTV
Test: Inhibition of IFN-gamma-induced STAT1 transcriptional activity in human HepG2 cells by luciferase reporter gene assay
Procedure, shortened: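 STAT1-dependent luciferase reporter assay in HepG2 cells with IFN-γ stimulation; mean ± SD of at least three independent experiments.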

pIC50 | SMILES
6.46 | CCCC(C)Oc1ccc(C(=O)Nc2ccc3nc(SCC(=O)N[C@@H](C)c4ccccc4)sc3c2)c(OC)c1C (some centres not stated)
6.49 | CCCC(C)Oc1ccc(C(=O)Nc2ccc3nc(SCC(=O)N[C@@H](C)c4ccc(OC)cc4)sc3c2)c(OC)c1C (some centres not stated)

From BindingDB's records for doi:10.1016/j.ejmech.2021.113333 (Fudan University, 2021)
